Laboratory results: ChEMBL document CHEMBL2010641, “A novel 3,4-dihydropyrimidin-2(1H)-one: HIV-1 replication inhibitors with improved metabolic stability” (Bioorg Med Chem Lett, 2012)
Activity calls are given as the source filed them. The rule behind the calls is not given here.

Legend:
[1] = Half life in rat liver microsomes at 2 uM; type: ADME, Microsome
How it was run: (§1)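 Compound at 2 µM final was incubated with rat or human liver microsomes (0.5 mg/mL protein) in potassium phosphate buffer with 0.2% DMSO final. Reaction was started with NADPH and stopped at 0, 5, 10, 30, 60 and 120 min. Loss of parent was measured by LC/MS (ESI quadrupole, water/acetonitrile with 0.1% formic acid gradient). Values are geometric means of n = 2.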

[2] = Cytotoxicity against human CEmx174 cells; type: cell-based
How it was run: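 CC50 is the concentration that reduces viability of uninfected cells by 50%. Reported as the geometric mean of two determinations (n = 2), each within 25% of the mean.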

[3] = Half life in human liver microsomes at 2 uM; type: ADME, Microsome; how it was run: as §1
[4] = system: Human immunodeficiency virus 1; experiment: Antiviral activity against HIV1 LAI infected in CEMx174 cells coexpressing GFP after 5 days by fluorimetry; type: functional, organism-based; settings: for EC50: Human immunodeficiency virus 1, LAI, CEMx174, 120 h
How it was run: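 Cells (4000/well) pre-incubated with compound diluted in DMSO for 1 h at 37 °C, 5% CO2, then infected with HIV-1 LAI at MOI 3 and cultured 5 days at 37 °C, 5% CO2. EC50 is the concentration inhibiting viral replication by 50%. Values are geometric means of two determinations (n = 2), each within 25% of the mean.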

SMILES	half-life at 2 µM [1] [min]	CC50 [2] [µM]	half-life at 2 µM [3] [min]	EC50 [4] [µM]	Activity [4]
CCC1=C(C(=O)OCC2CCCCC2)[C@H](c2cccc(O)c2)NC(=O)N1	1.5	> 10	11	–	–
CCC1=C(C(=O)CCC2CCCC2)[C@H](c2ccc(O)c(Cl)c2)NC(=O)N1	–	> 10	–	0.42	–
CCC1=C(C(=O)CCC2CCCCCC2)[C@H](c2ccc(O)c(Cl)c2)NC(=O)N1	–	> 10	–	0.329	–
CCC1=C(C(=O)CC2CCC(CC)CC2)[C@H](c2ccc(O)c(Cl)c2)NC(=O)N1 (stereo not given in full)	16	> 10	24	0.087	–
CCC1=C(C(=O)CC2CCC(OC)CC2)[C@H](c2ccc(O)c(Cl)c2)NC(=O)N1 (stereo not given in full)	–	> 10	–	> 10	–
O=C1NC2=C(C(=O)OCC2)C(c2cccc(O)c2)N1 (stereo not given)	–	> 10	–	> 10	–
CCC1=C(c2nc(C3CCCCC3)c[nH]2)[C@H](c2ccc(O)c(F)c2)NC(=O)N1	–	> 10	–	> 10	–
Cc1ccnc2c1NC(=O)c1cccnc1N2C1CC1 [NEVIRAPINE]	–	> 10	–	–	–
CCC1=C(c2nc(C3CCCCC3)cs2)[C@H](c2ccc(O)c(Cl)c2)NC(=O)N1	30	> 10	682	0.078	–
CCC1=C(C(=O)CC2CCCCC2)[C@H](c2ccc(O)c(Cl)c2)NC(=O)N1	7	> 10	18	0.983	–
CCC1=C(C(=O)O)[C@H](c2cccc(O)c2)NC(=O)N1	–	–	–	–	inactive
O=C1NC2=C(C(=O)OC2)C(c2cccc(O)c2)N1 (stereo not given)	–	> 10	–	> 10	–
CCC1=C(c2nc(C3CCCCC3)co2)[C@H](c2ccc(O)c(Cl)c2)NC(=O)N1	54	> 10	132	0.116	–
CCC1=C(C(=O)CCC2CCCCC2)[C@H](c2ccc(O)c(Cl)c2)NC(=O)N1	5	> 10	22	0.403	–
CCC1=C(C(=O)CCc2ccccc2)[C@H](c2ccc(O)c(Cl)c2)NC(=O)N1	–	> 10	–	> 10	–
CCC1=C(C(=O)CC2CCC(C)CC2)[C@H](c2ccc(O)c(Cl)c2)NC(=O)N1 (stereo not given in full)	–	> 10	–	0.48	–
CCC1=C(C(=O)CC2CCC(C(C)C)CC2)[C@H](c2ccc(O)c(Cl)c2)NC(=O)N1 (stereo not given in full)	–	> 10	–	1.4	–
CCC1=C(C(=O)CC2CCCC2)[C@H](c2ccc(O)c(Cl)c2)NC(=O)N1	–	> 10	–	3.28	–
CCC1=C(C(=O)OCC2CCCCC2)[C@H](c2ccc(O)c(Cl)c2)NC(=O)N1	7	> 10	36	0.019	–
CCC1=C(C(=O)O)[C@H](c2ccc(O)c(Cl)c2)NC(=O)N1	–	–	–	–	inactive
